# Assay results as given in ChEMBL document CHEMBL1144620, “Synthesis and biodistribution of new radiolabeled high-affinity choline transporter inhibitors [11C]hemicholinium-3 and [18F]hemicholinium-3” (Bioorg Med Chem Lett, 2007).
# Key:
# Kidney [1] = assay: Biodistribution in kidney of 9L-glioma bearing rat at 1 to 3 mCi, iv after 5 mins; type: ADME, organism-based; details: in vivo
# Procedure, shortened: (§1)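 9L-glioma rats (200–300 g) given 1–3 mCi of [¹¹C]- or [¹⁸F]-labelled tracer iv by tail vein while consciously restrained. At 5 or 20 min they were decapitated under halothane anaesthesia. Tissues were excised and weighed, and decay-corrected radioactivity was counted by gamma counter. Values are %ID/g, averaged over three rats per time point.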
# Brain [2] = assay: Biodistribution in brain of 9L-glioma bearing rat at 1 to 3 mCi, iv after 20 mins; type: ADME, organism-based; details: in vivo; procedure, shortened: as §1
# [3] = Biodistribution in L-ventricle of 9L-glioma bearing rat at 1 to 3mCi, iv after 5 mins; type: ADME, organism-based, Heart left ventricle; details: in vivo; procedure, shortened: as §1
# Septum [4] = assay: Biodistribution in septum of 9L-glioma bearing rat at 1 to 3mCi, iv after 5 mins; type: ADME, organism-based; details: in vivo; procedure, shortened: as §1
# [5] = Biodistribution in R-ventricle of 9L-glioma bearing rat at 1 to 3 mCi, iv after 20 mins; type: ADME, organism-based, Heart right ventricle; details: in vivo; procedure, shortened: as §1
# [6] = Biodistribution in L-Atrium of 9L-glioma bearing rat at 1 to 3 mCi, iv after 20 mins; type: ADME, organism-based, Left cardiac atrium; details: in vivo; procedure, shortened: as §1
# [7] = Ratio of biodistribution in tumor to muscle of 9L-glioma bearing rat at 1 to 3 mCi, iv after 5 mins; type: ADME, organism-based; details: in vivo
# [8] = Biodistribution in urine of 9L-glioma bearing rat at 1 to 3 mCi, iv after 5 mins; type: ADME, organism-based; details: in vivo
# Procedure, shortened: (§2)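 In 9L-glioma rats injected iv (tail vein, conscious restraint) with 1–3 mCi of radiotracer, urine was drawn by syringe from the bladder at 5 or 20 min. Animals were killed by decapitation under halothane. Decay-corrected radioactivity was gamma-counted and expressed as percent of injected dose (%ID), averaged over three rats.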
# 9L [9] = assay: Biodistribution in tumor of 9L-glioma bearing rat at 1 to 3 mCi, iv after 20 mins; type: ADME, organism-based; details: in vivo; procedure, shortened: as §1
# Blood [10] = assay: Biodistribution in blood of 9L-glioma bearing rat at 1 to 3 mCi, iv after 5 mins; type: ADME, organism-based; details: in vivo; procedure, shortened: as §1
# Liver [11] = assay: Biodistribution in liver of 9L-glioma bearing rat at 1 to 3 mCi, iv after 20 mins; type: ADME, organism-based; details: in vivo; procedure, shortened: as §1
# Solar plexus [12] = assay: Biodistribution in solar plexus of 9L-glioma bearing rat at 1 to 3 mCi, iv after 5 mins; type: ADME, organism-based; details: in vivo; procedure, shortened: as §1
# Plasma [13] = assay: Biodistribution in plasma of 9L-glioma bearing rat at 1 to 3 mCi, iv after 20 mins; type: ADME, organism-based; details: in vivo; procedure, shortened: as §1
# [14] = Biodistribution in A-V-node of 9L-glioma bearing rat at 1 to 3 mCi, iv after 5 mins; type: ADME, organism-based; details: in vivo; procedure, shortened: as §1
# Brain [15] = assay: Biodistribution in brain of 9L-glioma bearing rat at 1 to 3 mCi, iv after 5 mins; type: ADME, organism-based; details: in vivo; procedure, shortened: as §1
# [16] = Biodistribution in skeletal muscle of 9L-glioma bearing rat at 1 to 3 mCi, iv after 5 mins; type: ADME, organism-based, Muscle tissue; details: in vivo; procedure, shortened: as §1
# Kidney [17] = assay: Biodistribution in kidney of 9L-glioma bearing rat at 1 to 3 mCi, iv after 20 mins; type: ADME, organism-based; details: in vivo; procedure, shortened: as §1
# [18] = Ratio of biodistribution in tumor to blood of 9L-glioma bearing rat at 1 to 3 mCi, iv after 20 mins; type: ADME, organism-based; details: tumour
# 9L [19] = assay: Biodistribution in tumor of 9L-glioma bearing rat at 1 to 3 mCi, iv after 5 mins; type: ADME, organism-based; details: in vivo; procedure, shortened: as §1
# Septum [20] = assay: Biodistribution in septum of 9L-glioma bearing rat at 1 to 3 mCi, iv after 20 mins; type: ADME, organism-based; details: in vivo; procedure, shortened: as §1
# [21] = Biodistribution in R-ventricle of 9L-glioma bearing rat at 1 to 3 mCi, iv after 5 mins; type: ADME, organism-based, Heart right ventricle; details: in vivo; procedure, shortened: as §1
# Lung [22] = assay: Biodistribution in lung of 9L-glioma bearing rat at 1 to 3 mCi, iv after 5 mins; type: ADME, organism-based; details: in vivo; procedure, shortened: as §1
# Liver [23] = assay: Biodistribution in liver of 9L-glioma bearing rat at 1 to 3 mCi, iv after 5 mins; type: ADME, organism-based; details: in vivo; procedure, shortened: as §1
# Lung [24] = assay: Biodistribution in lung of 9L-glioma bearing rat at 1 to 3 mCi, iv after 20 mins; type: ADME, organism-based; details: in vivo; procedure, shortened: as §1
# [25] = Biodistribution in L-Atrium of 9L-glioma bearing rat at 1 to 3 mCi, iv after 5 mins; type: ADME, organism-based; details: in vivo; procedure, shortened: as §1
# [26] = Biodistribution in skeletal Muscle of 9L-glioma bearing rat at 1 to 3 mCi, iv after 20 mins; type: ADME, organism-based, Muscle tissue; details: in vivo; procedure, shortened: as §1
# [27] = Ratio of biodistribution in tumor to blood in 9L-glioma bearing rat at 1 to 3 mCi, iv after 5 mins; type: ADME, organism-based; details: tumor and blood (tumor-to-blood ratio)
# [28] = Biodistribution in L-ventricle of 9L-glioma bearing rat at 1 to 3 mCi, iv after 20 mins; type: ADME, organism-based, Heart left ventricle; details: in vivo; procedure, shortened: as §1
# Plasma [29] = assay: Biodistribution in plasma of 9L-glioma bearing rat at 1 to 3 mCi, iv after 5 mins; type: ADME, organism-based; details: in vivo; procedure, shortened: as §1
# Blood [30] = assay: Biodistribution in blood of 9L-glioma bearing rat at 1 to 3 mCi, iv after 20 mins; type: ADME, organism-based; details: in vivo; procedure, shortened: as §1
# Solar plexus [31] = assay: Biodistribution in solar plexus of 9L-glioma bearing rat at 1 to 3 mCi, iv after 20 mins; type: ADME, organism-based; details: in vivo; procedure, shortened: as §1
# [32] = Biodistribution in R-Atrium of 9L-glioma bearing rat at 1 to 3 mCi, iv after 5 mins; type: ADME, organism-based, Right cardiac atrium; details: in vivo; procedure, shortened: as §1
# [33] = Ratio of biodistribution in tumor to muscle of 9L-glioma bearing rat at 1 to 3 mCi, iv after 20 mins; type: ADME, organism-based; details: in vivo
# [34] = Biodistribution in urine of 9L-glioma bearing rat at 1 to 3 mCi, iv after 20 mins; type: ADME, organism-based; details: in vivo; procedure, shortened: as §2
# [35] = Biodistribution in R-Atrium of 9L-glioma bearing rat at 1 to 3 mCi, iv after 20 mins; type: ADME, organism-based, Right cardiac atrium; details: in vivo; procedure, shortened: as §1
# [36] = Biodistribution in A-V-node of 9L-glioma bearing rat at 1 to 3 mCi, iv after 20 mins; type: ADME, organism-based; details: in vivo; procedure, shortened: as §1
compound,measurement,setting,value
C[N+]1(C)CCOC(O)(c2ccc(-c3ccc(C4(O)C[N+](C)([11CH3])CCO4)cc3)cc2)C1.O=S(=O)([O-])C(F)(F)F.[I-] (stereo unspecified),Drug uptake,Kidney [1],7.64 % ID/g
same,Drug uptake,Brain [2],0.035 % ID/g
same,Drug uptake,[3],0.415 % ID/g
same,Drug uptake,Septum [4],0.381 % ID/g
same,Drug uptake,[5],0.234 % ID/g
same,Drug uptake,[6],0.457 % ID/g
same,Ratio,[7],3.199
same,Drug uptake,[8],6.38 % dose
same,Drug uptake,9L [9],0.457 % ID/g
same,Drug uptake,Blood [10],1.383 % ID/g
same,Drug uptake,Liver [11],1.239 % ID/g
same,Drug uptake,Solar plexus [12],0.522 % ID/g
same,Drug uptake,Plasma [13],1.453 % ID/g
same,Drug uptake,[14],1.074 % ID/g
same,Drug uptake,Brain [15],0.06 % ID/g
same,Drug uptake,[16],0.207 % ID/g
same,Drug uptake,Kidney [17],3.656 % ID/g
same,Ratio,[18],0.622
same,Drug uptake,9L [19],0.649 % ID/g
same,Drug uptake,Septum [20],0.223 % ID/g
same,Drug uptake,[21],0.401 % ID/g
same,Drug uptake,Lung [22],1.081 % ID/g
same,Drug uptake,Liver [23],0.848 % ID/g
same,Drug uptake,Lung [24],0.59 % ID/g
same,Drug uptake,[25],1.026 % ID/g
same,Drug uptake,[26],0.159 % ID/g
same,Kp at 5 min,[27],0.466
same,Drug uptake,[28],0.244 % ID/g
same,Drug uptake,Plasma [29],3.648 % ID/g
same,Drug uptake,Blood [30],0.749 % ID/g
same,Drug uptake,Solar plexus [31],2.057 % ID/g
same,Drug uptake,[32],0.963 % ID/g
same,Ratio,[33],3.094
same,Drug uptake,[34],25 % dose
same,Drug uptake,[35],0.398 % ID/g
same,Drug uptake,[36],0.478 % ID/g
